# Source: PubChem
# Rows were chosen to be rich in hits. Some 1.6% of all compounds tested hit in one or more screens of this group.
# Neddylation inh: inhibitors of human cullin neddylation; calls only at 25 µM; 360,000 tested, 0.58% active; AID 651699; P61081+Q13564; TR-FRET cullin neddylation, biochemical; in the data active = inhibition above about 36%
# procasp3 activ: procaspase-3 (human) activation | 330,000 tested, 0.11% active | activation, % at 8.5 µM | P42574 | recombinant procaspase-3 D3A, Ac-DEVD-pNA absorbance 405 nm;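 active = activation above the mean of all tested compounds plus 3 SD, cut at about 21% in these data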;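 also: 0% = DMSO alone and 100% = DMSO wells spiked with extra 5 µM PC-3 D3A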
#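 Compound: 8.5 µM single point, 0.8% DMSO / Material: Autoprocessing-dead procaspase-3 D3A mutant enzyme / Timing: 1 h preincubation plus 2 h reaction at 25 °C / Medium: Zinc-free HEPES/NaCl buffer with 0.01% Triton X-100 at pH 7.4 / Technique: 405 nm absorbance of p-nitroaniline, reads at 0 and 120 min / Repeats: one well per compound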
# proCasp7 act: counter-screen for procaspase-3 activators: activators of human procaspase-7; 330,000 tested, 0.093% active; activation, % at 8.5 µM; P55210; recombinant procaspase-7, Ac-DEVD-pNA absorbance 405 nm; D23A/D198A/D206A triple mutant, cannot self-cleave; scale: DMSO 0, 5 µM enzyme 100;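 active = percent activation above the screen-wide mean plus 3 SD, cut at about 25% in these data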
# Target sequence (P55210 whole entry D23A/D198A/D206A): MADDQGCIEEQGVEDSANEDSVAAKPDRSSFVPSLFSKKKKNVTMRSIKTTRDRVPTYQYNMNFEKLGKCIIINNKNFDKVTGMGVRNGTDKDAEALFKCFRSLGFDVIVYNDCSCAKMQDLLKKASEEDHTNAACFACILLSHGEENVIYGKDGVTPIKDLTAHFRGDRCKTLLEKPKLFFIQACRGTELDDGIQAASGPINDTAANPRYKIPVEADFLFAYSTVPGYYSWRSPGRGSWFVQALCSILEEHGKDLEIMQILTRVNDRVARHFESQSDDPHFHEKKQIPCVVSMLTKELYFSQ
#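 Test system: Procaspase-7 triple mutant (PC-7 D3A). Also added: Ac-DEVD-pNA substrate, 400 µM as added. Schedule: 1 h enzyme–compound preincubation and 2 h substrate reaction, both 25 °C. Signal: p-Nitroaniline absorbance at 405 nm, read at 0 and 120 min. Control set: low DMSO alone, high DMSO plus 5 µM PC-7.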
# KLK7 zymogen act: activators of human kallikrein-7 zymogen | P49862 | purified proKLK7, EDANS-DABCYL substrate fluorescence; 100% is mature enzyme control, 0% vehicle | activation, % at 7 µM | 370,000 tested, 0.9% active | AID 652039;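 active = activation above the mean of all tested compounds plus 3 SD, computed per campaign excluding outliers beyond control limits, cut at about 13% in these data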
# Target sequence (P49862 whole entry, looked up): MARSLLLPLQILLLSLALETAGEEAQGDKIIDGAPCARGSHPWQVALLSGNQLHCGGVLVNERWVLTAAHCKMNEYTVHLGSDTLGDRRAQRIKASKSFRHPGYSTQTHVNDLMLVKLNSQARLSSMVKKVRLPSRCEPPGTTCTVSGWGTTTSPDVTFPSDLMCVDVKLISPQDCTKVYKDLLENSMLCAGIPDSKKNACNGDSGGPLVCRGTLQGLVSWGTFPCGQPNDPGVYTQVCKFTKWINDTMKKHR
# KLK7 act conf: confirmation of human kallikrein-7 zymogen activators; shares compounds with KLK7 zymogen act; purified proKLK7, EDANS-DABCYL substrate fluorescence; scaled: vehicle 0, mature enzyme 100; activation, % at 7 µM; 3,200 tested, 68% active;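 active = activation, as change over the incubation, above the mean of all tested compounds plus 3 SD, cut at about 13% in these data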
# EDANS interfere: counter-screen for kallikrein-7 activators: EDANS-DABCYL optical interference. shares compounds with KLK7 zymogen act. EDANS-DABCYL substrate fluorescence interference, no enzyme, 4 h; solvent 0%, active enzyme control 100%. activation, % at 7 µM. 3,200 tested, 80% active. AID 686952;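 active = activation above the all-compound mean plus 3 SD, ignoring values outside control-based bounds, cut at about 4.8% in these data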;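 also: value is the 4 h activation minus the activation read at time zero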
# EDANS interf: optically interferes with EDANS-DABCYL fluorescence, kallikrein-7 activator counter-screen. shares compounds with KLK7 zymogen act. EDANS-DABCYL peptide fluorescence interference, no enzyme. EC50, µM. 250 tested, 20% active. AID 720493;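 active = compounds that raise the fluorescence signal in this interference counterscreen, with EC50 at or below 10 µM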;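 also: intact quenched peptide substrate alone read at 355 nm excitation and 520 nm emission; signal is fluorescence gain from T0 to T4 after four hours at room temperature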
# Starred values were filed as active, the others as inactive; i = inactive; . = no result shown.
SMILES,Neddylation inh,procasp3 activ,proCasp7 act,KLK7 zymogen act,KLK7 act conf,EDANS interfere,others
COc1ccc(C2=NCCc3cc(OC)c(OC)cc32)cc1,i,-11.3,-1.5,30.2*,11.2,12.9*,
FC(F)(F)c1nc2nc(Cl)c(Cl)nc2n1CCCN1CCOCC1,i,.,.,24.6*,2.0,2.1,
COc1ccc(C2=NCCc3cc(OC)c(OC)cc32)cc1OC,i,-1.5,-4.3,16.6*,-0.7,11.3*,
O=C(CSc1nnc(-c2ccccn2)n1-c1ccc(Cl)cc1)Nc1ccc(S(=O)(=O)Nc2nccs2)cc1,.,.,.,0.2,.,.,
CC(=O)Oc1cc2oc(=O)cc(C)c2cc1Cl,.,2.1,4.6,82.0*,368.2*,377.3*,
Cc1ccc(NC(=O)NNC(=O)C2CC(c3cccnc3)=NO2)cc1 (stereo not given),i,9.1,-12.5,-0.5,.,.,
CCN(CC)c1cc(C)c2cc(NC(=O)c3ccccc3F)ccc2n1,i,0.9,4.5,-0.7,.,.,
CCc1cc2c(=O)c(-c3nc4ccccc4n3C)coc2c(CN2CCCCC2C)c1O (stereo not given),.,.,.,15.6*,8.4,14.7*,
CC(=O)Oc1ccc2cc(-c3cccnc3)c(=O)oc2c1,i,.,.,265.5*,72.1*,71.9*,
COC(=O)CSc1[nH]c2ccc(Br)cc2c1[N+](=O)[O-],i,-0.3,-0.1,0.2,.,.,
O=C(Nc1ccc(NC(=O)c2cccs2)cc1)c1cccs1,i,-6.2,10.6,13.9*,29.8*,21.8*,EDANS interf=>69.5
c1ccc(-c2nc3ccccc3[nH]2)cc1,i,7.1,8.9,-0.1,.,.,
CC(COc1cccc(C#N)c1)CN1CCC(C(O)(c2ccccc2)c2ccccc2)CC1 (stereo not given),.,.,.,0.5,.,.,
Cc1occc1C(=O)NNC(=O)c1ccccc1Br,i,-3.4,-14.9,0.0,.,.,
O=Cc1ccc(-c2cccs2)s1,.,.,.,47.0*,58.1*,67.3*,
COc1cccc(N(C(=O)c2snc(C(N)=O)c2N)C(C(=O)NCC2CCCO2)c2cccs2)c1 (stereo not given),i,4.7,10.0,0.2,.,.,
CCN(CC)C(=O)c1ccc(-c2cccs2)s1,i,-7.4,6.3,-0.1,.,.,
COc1ccc2oc(=O)c(/C(N)=N/NC(=O)c3ccncc3)cc2c1,i,-1.9,-5.3,14.9*,121.5*,134.7*,
CCOC(=O)c1c(NC(=O)COC(=O)Cc2ccccc2[N+](=O)[O-])sc(C(=O)N(C)C)c1C,i,6.4,-1.8,0.1,.,.,
CN(C)C(CNc1ccc(S(C)(=O)=O)cc1[N+](=O)[O-])Cc1ccccc1 (stereo not given),i,-10.1,-0.7,-0.3,.,.,
Cc1cccn2c(=O)c3cc(C(=O)NCc4cccnc4)c(=N)n(CC4CCCO4)c3nc12 (stereo not given),.,-11.9,-17.3,111.2*,9.9,33.5*,
Cc1cc(N2CCNC[C@@H]2C)ccc1N1CCN(Cc2ccccc2)[C@H](C)C1,.,.,.,-0.5,.,.,
COC(=O)[C@]12C[C@H](CC(=O)N3CCSCC3)C(=O)N(Cc3ccccc3)C1=C[C@H](C(C)C)O[C@@H]2C1CC1,.,.,.,0.1,.,.,
Cc1cc(C)c(C#N)c(SCC(=O)OC2CCCCC2)n1,i,0.3,-0.3,3.2,.,.,
CCCC(=O)OC12CCCN(C1)/C(=C/c1ccc(C#N)cc1)C2 (stereo not given),.,.,.,0.1,.,.,
SMILES,Neddylation inh,procasp3 activ,proCasp7 act,KLK7 zymogen act,KLK7 act conf,EDANS interfere,others
CCOC(=O)C1=C(C)NC(=O)CC1c1ccccc1 (stereo not given),i,3.5,-3.0,0.0,.,.,
O=C(O)c1c(-c2ccccc2)oc2ccc(O)cc12,.,8.6,13.1,0.3,.,.,
COc1cc2c(cc1OC)C(CCc1ccccc1)=NCC2,.,1.0,0.9,152.4*,62.9*,79.8*,
Cc1cccn2c(=O)c3cc(C(=O)NCC4CCCO4)c(=N)n(CCN4CCOCC4)c3nc12 (stereo not given),.,-16.4,-16.9,14.2*,8.5,9.4*,
COC(=O)Cc1c(C)c2cc(Cl)c(OC(=O)c3ccco3)cc2oc1=O,i,-22.9,-4.7,88.2*,397.1*,432.2*,
COc1cc2sc3cc(NCc4ccc5c(c4)OCO5)ccc3c(=O)c2cc1OC,i,-6.7,-5.1,-7.2,.,.,
CSCCC(NS(=O)(=O)c1ccccc1)C(=O)OCc1cc(=O)oc2cc(O)ccc12 (stereo not given),.,-5.6,-1.0,435.4*,497.9*,529.0*,
CC(=O)Oc1cccc(-c2nc3ccccc3c(=O)o2)c1,i,0.7,5.4,0.3,.,.,
COc1ccccc1CNC(=O)CCc1c(C)nc2cc(-c3ccccc3OC)nn2c1C,.,6.9,7.9,-0.2,.,.,
CCOC(=O)CSc1nc(C)cc(C)c1C#N,i,-4.6,2.0,29.9*,56.1*,53.5*,
COC(=O)COc1cc(C)cc2oc(=O)c(CC(=O)OC)c(C)c12,.,3.1,-1.1,73.5*,96.6*,99.4*,
CNC(C)C#Cc1ccc2oc3cccc(OC)c3c(=O)c2c1 (stereo not given),.,-6.5,-2.1,34.1*,7.6,12.1*,
N#Cc1cccc(-c2ccccc2C(=O)NC2CCCCN(Cc3ccc(Cl)cc3)C2=O)c1 (stereo not given),.,.,.,0.0,.,.,
Cc1cccc2c(N)c3c(nc12)CCCC3 (tested in a mixture with another compound),i,.,.,-0.4,.,.,
CCN(CCCn1c(=S)[nH]c2ccc(N3CCOCC3)cc2c1=O)c1ccccc1,i,-1.1,9.4,-20.2,.,.,
CC1=C(C#N)C(c2cccnc2)C2=C(CC(c3ccc(Cl)cc3)CC2=O)N1 (stereo not given),.,2.1,0.6,13.1*,2.2,9.2*,
CN(C)c1ccc(C2Nc3ccccc3C(=O)N2NS(C)(=O)=O)cc1 (stereo not given),i,.,.,21.8*,5.1,5.9*,
COc1ccc2cc(-c3ccccc3)c(=O)oc2c1,.,6.0,4.8,23.2*,81.6*,74.0*,
O=c1cc(C(F)(F)F)c2sc(N3CCCCC3)nc2[nH]1,.,-9.6,-5.0,37.9*,2.1,10.5*,
COC(=O)Cc1c(C)c2ccc(OC(C)C)cc2oc1=O,.,3.5,2.7,7.7,.,.,
Cc1cc(C)cc(C(=O)OCCN(C)C2CN(Cc3cn(Cc4ccccc4F)nn3)S(=O)(=O)C2)c1 (stereo not given),.,.,.,1.0,.,.,
O=C(CC1CCCC1)N1CC[C@H]2[C@H](CCCN2Cc2ccc(F)cc2)C1,.,.,.,-0.1,.,.,
COc1ccc(S(=O)(=O)NCCc2cn3nc(C)c(C)nc3n2)cc1C,.,2.7,-0.1,32.7*,37.0*,45.1*,
